Reference: ChEMBL document CHEMBL5385937
Calls of active or inactive are those of the source. No cut-off for these calls is given here.

What was measured:
[1] = biological target: Indoleamine 2,3-dioxygenase 1 (Homo sapiens) (UniProt P14902); experiment: Inhibition of IDO1 in human BXPC-3 cells assessed as reduction in IFNgamma induced Trp level at 5 mM pretreated with IFNgamma for 24 hrs followed by compound addition for 30 mins prior to Trp addition and measured after 30 mins by HPLC-MS/MS analysis; format: cell-based; settings: time 25.0 hrs
Summary of the method: (§1)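 BxPC-3 cells were kept in Trp-free RPMI for 48 h, then given 50 ng/mL IFN-γ with starvation continued another 24 h. Medium was replaced by Trp-free medium containing compound for 30 min. 50 μM Trp was then added for 30 min. Supernatant Trp was measured by HPLC-MS/MS after 7% trichloroacetic acid precipitation; mean ± SD, n = 3.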

[2] = biological target: Indoleamine 2,3-dioxygenase 1 (Homo sapiens) (UniProt P14902); experiment: Inhibition of recombinant human IDO1 expressed in Escherichia coli BL21(DE3) preincubated for 40 mins followed by Trp addition and measured after 60 mins by LC-MS analysis; settings: time 100.0 min
[3] = biological target: Indoleamine 2,3-dioxygenase 1 (Homo sapiens) (UniProt P14902); experiment: Inhibition of IDO1 in human BXPC-3 cells assessed as reduction in IFNgamma induced kynurenine level at 10 uM incubated for 48 hrs by LC-MS analysis; format: cell-based
Summary of the method: (§2)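 BxPC-3 cells were seeded at 20,000/well in phenol-red-free medium. After 24 h, 50 ng/mL IFN-γ and 380 μM Trp were added together with compound for 48 h. Supernatant was acidified with trichloroacetic acid (7% final), kept 15 min at room temperature and centrifuged. Kyn and Trp were quantified by HPLC-MS/MS.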

[4] = biological target: Indoleamine 2,3-dioxygenase 1 (Homo sapiens) (UniProt P14902); experiment: Inhibition of IDO1 in human BXPC-3 cells assessed as increase in Trp level at 10 uM incubated for 48 hrs in presence of IFNgamma by LC-MS analysis; format: cell-based; summary of the method: as §2
[5] = biological target: Indoleamine 2,3-dioxygenase 1 (Homo sapiens) (UniProt P14902); experiment: Inhibition of IDO1 in human HeLa cells assessed as reduction in IFNgamma induced IDO1 mRNA expression level incubated for 24 hrs by qPCR analysis; format: cell-based
Summary of the method: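 HeLa cells were plated at 250,000/well and grown 24 h, then treated with 50 ng/mL IFN-γ plus compound for 24 h. Total RNA was extracted with on-column DNase digestion, and cDNA was made from 800 ng RNA. IDO1 mRNA was quantified by qPCR; mean ± SD, n = 3.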

[6] = biological target: Indoleamine 2,3-dioxygenase 1 (Homo sapiens) (UniProt P14902); experiment: Inhibition of IDO1 in human HeLa cells assessed as reduction in IFNgamma induced IDO1 protein expression level incubated for 24 hrs by immunoblotting analysis; format: cell-based
Summary of the method: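 HeLa cells were plated at 250,000/well and grown 24 h, then exposed to 50 ng/mL IFN-γ and compound for 24 h. Cells were lysed in Laemmli buffer and 20–100 μg protein was resolved on 10% gels. Blots were probed with anti-IDO1 (1:5,000) and IRDye secondaries. IDO1 was normalized to vinculin; mean ± SD, n = 4.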

[7] = biological target: Indoleamine 2,3-dioxygenase 1 (Homo sapiens) (UniProt P14902); experiment: Inhibition of IDO1 in HEK293T cells assessed as reduction in IFNgamma induced IDO1 protein expression incubated for 48 hrs; format: cell-based
[8] = biological target: Indoleamine 2,3-dioxygenase 1 (Homo sapiens) (UniProt P14902); experiment: Inhibition of IDO1 in human BXPC-3 cells assessed as reduction in IFNgamma induced Trp level at 5 uM pretreated with IFNgamma for 24 hrs followed by compound addition for 30 mins prior to Trp addition and measured after 30 mins by HPLC-MS/MS analysis; format: cell-based; settings: time 25.0 hrs; summary of the method: as §1
[9] = biological target: T1, Bifunctional epoxide hydrolase 2 (Homo sapiens) (UniProt P34913); settings: HAP1, dose 500.0 nM
T1 sequence (whole entry): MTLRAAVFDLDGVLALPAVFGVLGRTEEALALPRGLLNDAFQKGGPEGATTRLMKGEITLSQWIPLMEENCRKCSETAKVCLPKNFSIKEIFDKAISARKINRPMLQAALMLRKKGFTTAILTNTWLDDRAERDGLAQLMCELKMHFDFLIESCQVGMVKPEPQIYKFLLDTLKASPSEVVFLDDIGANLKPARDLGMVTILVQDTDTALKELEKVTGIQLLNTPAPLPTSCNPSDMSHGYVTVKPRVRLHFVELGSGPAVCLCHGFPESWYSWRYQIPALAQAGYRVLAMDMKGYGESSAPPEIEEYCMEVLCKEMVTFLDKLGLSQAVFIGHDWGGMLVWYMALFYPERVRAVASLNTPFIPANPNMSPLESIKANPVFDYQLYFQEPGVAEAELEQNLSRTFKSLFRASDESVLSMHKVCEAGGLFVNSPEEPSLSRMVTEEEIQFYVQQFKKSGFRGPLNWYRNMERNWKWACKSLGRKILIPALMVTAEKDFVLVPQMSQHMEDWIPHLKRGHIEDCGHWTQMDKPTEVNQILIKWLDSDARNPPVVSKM

Chain of Indoleamine 2,3-dioxygenase 1 (Homo sapiens) (P14902 whole entry, looked up): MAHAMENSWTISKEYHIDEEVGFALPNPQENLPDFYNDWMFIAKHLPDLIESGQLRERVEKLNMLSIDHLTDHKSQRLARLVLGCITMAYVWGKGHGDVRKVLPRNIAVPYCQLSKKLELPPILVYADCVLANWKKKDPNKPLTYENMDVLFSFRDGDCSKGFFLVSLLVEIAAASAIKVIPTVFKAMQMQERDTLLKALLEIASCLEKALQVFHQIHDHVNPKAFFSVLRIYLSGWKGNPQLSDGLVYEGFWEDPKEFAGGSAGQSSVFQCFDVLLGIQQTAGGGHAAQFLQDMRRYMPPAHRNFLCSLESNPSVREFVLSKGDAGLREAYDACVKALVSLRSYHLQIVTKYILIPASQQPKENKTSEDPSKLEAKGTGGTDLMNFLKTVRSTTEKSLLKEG

Q: `CC(C)C[C@H](N)C(=O)O` was tested. Which inhibition [1] did it give?
A: The inhibition was “Active”.

Q: `O=C(c1cn(CCOc2ccc3c(c2)OCO3)c2ccc(Br)cc12)C(F)(F)F` was tested. Which inhibition [2] did it give?
A: The inhibition was “inactive”.

Q: And the inhibition [3]?
A: The inhibition was “Active”.

Q: And the inhibition [4]?
A: The inhibition was “Dose-Dependent Effect”.

Q: Which results are given for `O=C(Cn1cc(C(=O)C(F)(F)F)c2cc(Br)ccc21)NC1CCCCCC1`?
A: inhibition [5]: inactive; inhibition [2]: inactive; inhibition [6]: inactive; inhibition [7]: inactive; inhibition [8]: inactive

Q: `NS(=O)(=O)NCCNc1nonc1/C(=N/O)Nc1ccc(F)c(Br)c1` was tested. Which inhibition [9] did it give?
A: The inhibition was “Active”.
